Sampled rows, rich in hits. Any-hit rate of the full collection: about 3.7%.
KCNK9 inh: blocks the human KCNK9 two-pore domain potassium channel; B-score at 10 µM; hit rate 1.2% among 310,000; Q9NPC2; HEK293 KCNK9, FluxOR thallium flux fluorescence; hits give low values;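 active means ratio B-score over 3 SD below the library mean, with starting fluorescence within 5 SD of its mean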;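 further: negative B-score means less thallium flux so channel inhibition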
Kir21 block: inhibitors of mouse Kir2.1 inward-rectifier potassium channel; P35561; HEK293-Kir2.1, FluxOR thallium flux fluorescence; hits give low values; B-score at 10 µM; hit rate 0.85% among 310,000; AID 1672;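 active means fluorescence ratio B-score at or below minus 3 SD of library scores, with starting-brightness B-score within 2 SD, cut at about -4.2 in these data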;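 further: channel flux triggered by added potassium and thallium sulfate stimulus; B-score of peak minus minimum fluorescence over baseline after thallium stimulus; more negative B-score means stronger Kir2.1 block with less thallium influx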
KCNQ1 inh: human KCNQ1 channel inhibition; P51787; CHO-K1 KCNQ1, FluxOR thallium flux fluorescence; hits give high values; B-score at 10 µM; hit rate 1.3% among 310,000; AID 2642;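 active means compounds whose thallium flux B-score, printed positive for inhibition, exceeds three library SD while starting fluorescence stays within three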;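 further: channel opened by potassium depolarization with thallium stimulus after 20 min compound exposure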
KCNQ1 act: potentiators or activators of human KCNQ1 potassium channel. CHO-K1 KCNQ1, thallium flux FluxOR fluorescence; hits give high values. B-score at 10 µM. hit rate 0.35% among 310,000. AID 2648;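 active means fluorescence ratio B-score, a plate-corrected score, at least three library SD, with initial intensity B-score within 5 SD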
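Material: CHO-K1 cells stably expressing KCNQ1. Medium: assay buffer for compound exposure, DMSO matched across wells. Reagent: K+/Tl+ depolarizing stimulus. Compound dosing: single-concentration screen. Times: 37 °C overnight plating, 90-min dark dye load, 20-min compound pretreatment. Technique: FluxOR Tl+ flux fluorescence.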
hERG rescue: shields human hERG channel from block by proarrhythmic agents; Q12809; CHO-hERG, FluxOR thallium flux, dofetilide IC70 present; activation (rescue from dofetilide block), less the hit threshold, % at 10 µM; hit rate 0.51% among 310,000; AID 1511;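 active means activation above the mean of controls blocked by dofetilide plus 5 SD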;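 further: thallium influx through hERG after potassium depolarization seen as dye fluorescence rise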
KCNK3 inh: human KCNK3 channel inhibition, primary screen; B-score at 10 µM; O14649; hit rate 0.84% among 340,000; CHO-KCNK3 thallium flux, FluxOR fluorescence; hits give low values;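 active means B-score under library mean minus 4 SD, starting fluorescence ratio at most library mean plus 5 SD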;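 further: more negative B-score means stronger inhibition of thallium flux through KCNK3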
Target sequence (O14649 whole entry, looked up): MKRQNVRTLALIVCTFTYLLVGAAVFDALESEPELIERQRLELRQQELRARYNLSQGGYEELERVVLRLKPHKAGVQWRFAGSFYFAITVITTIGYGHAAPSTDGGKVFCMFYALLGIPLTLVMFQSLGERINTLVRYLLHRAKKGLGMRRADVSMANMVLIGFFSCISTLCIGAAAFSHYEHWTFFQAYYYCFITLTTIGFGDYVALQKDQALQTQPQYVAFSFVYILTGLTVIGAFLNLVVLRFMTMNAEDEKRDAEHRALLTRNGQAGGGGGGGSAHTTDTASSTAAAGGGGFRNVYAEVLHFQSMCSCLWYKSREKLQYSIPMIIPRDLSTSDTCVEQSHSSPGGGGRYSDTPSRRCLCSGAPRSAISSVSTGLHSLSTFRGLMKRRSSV
* hit, by the source's call.

`Cc1nc(NCC2CCCO2)c2oc3ccccc3c2n1` (configuration not stated) gave KCNK9 inh inactive, Kir21 block 1.93, KCNQ1 inh inactive, KCNQ1 act inactive, hERG rescue -14.3 and KCNK3 inh inactive.
`Cc1ccc(OCc2cc(C(=O)NC(C)Cc3cnccn3)no2)cc1C` (configuration not stated) gave KCNK9 inh inactive, Kir21 block -0.1, KCNQ1 inh inactive, KCNQ1 act inactive, hERG rescue -9.6 and KCNK3 inh inactive.
CCN(CC)S(=O)(=O)c1cc(NC(=O)C(C)N2CCc3ccccc32)ccc1C (configuration not stated) was read as KCNK9 inh inactive, Kir21 block 1.88, KCNQ1 inh inactive, KCNQ1 act inactive, hERG rescue -13.8 and KCNK3 inh inactive.
Screening CCn1c(SC/C=C/c2ccccc2)nnc1-c1cccs1 returned KCNK9 inh inactive, Kir21 block -7.81*, KCNQ1 inh inactive, KCNQ1 act inactive, hERG rescue -21.0 and KCNK3 inh inactive.
`CC(C)CC(=O)NC(=S)Nc1nc(-c2ccccc2)cs1` gave KCNK9 inh inactive, Kir21 block 0.23, KCNQ1 inh inactive, KCNQ1 act 9*, hERG rescue -0.1 and KCNK3 inh inactive.
CCc1cc(/C(Cc2ccccn2)=N\O)c(O)cc1O was read as KCNK9 inh inactive, Kir21 block -5.6*, KCNQ1 inh inactive, KCNQ1 act inactive, hERG rescue -8.3 and KCNK3 inh inactive.
COCCCNC(=O)C1=CCN(S(=O)(=O)c2ccc(OC)cc2)CC1 was read as KCNK9 inh inactive, Kir21 block -1.14, KCNQ1 inh inactive, KCNQ1 act inactive, hERG rescue -7.9 and KCNK3 inh inactive.
COc1cc(/C=C2\C(=O)ON=C2c2ccc(Cl)cc2)ccc1O was read as KCNK9 inh inactive, Kir21 block -4.75*, KCNQ1 inh inactive, KCNQ1 act inactive, hERG rescue -10.5 and KCNK3 inh inactive.
For Cc1cc(/C=C\c2ccc3cc(N(C)C)ccc3[n+]2C)c(C)n1-c1ccccc1 the results were KCNK3 inh -10.8*.
Screening O=C(CNC(=O)c1ccccc1F)OCC(=O)c1ccc(Cl)s1 returned KCNK9 inh inactive, Kir21 block -0.36, KCNQ1 inh inactive, KCNQ1 act inactive, hERG rescue -14.7 and KCNK3 inh inactive.
`O=C(COc1ccc(Cl)cc1)NNC(=O)C(=O)NC1CCCCC1` gave KCNK9 inh inactive, Kir21 block 0.22, KCNQ1 inh inactive, KCNQ1 act 11*, hERG rescue 15.1* and KCNK3 inh inactive.
`O=C(Nc1ccccc1)Nc1cccc(C(F)(F)F)c1` gave KCNK9 inh inactive, Kir21 block 0.38, KCNQ1 inh inactive, KCNQ1 act inactive, hERG rescue -6.7 and KCNK3 inh inactive.
Screening CN1CCS/C1=C/C=C1\SC(=S)N(CC(=O)O)C1=O returned KCNK9 inh inactive, Kir21 block -11.6, KCNQ1 inh 14*, KCNQ1 act inactive, hERG rescue -32.0 and KCNK3 inh inactive.
For O=C(c1cc(-c2ccc(F)cc2)nc2ccccc12)N1CCN(C2CCS(=O)(=O)C2)CC1 (configuration not stated) the results were KCNK3 inh inactive.
For OC(CNCc1ccc(F)cc1)(c1ccc(F)cc1)c1ccc(F)cc1 the results were KCNK9 inh -6.63*, Kir21 block -4.17, KCNQ1 inh inactive, KCNQ1 act inactive, hERG rescue -8.8 and KCNK3 inh inactive.
For O=C(COC(=O)c1ccc(Cl)cc1Cl)Nc1cccc(S(=O)(=O)NC2=NCCC2)c1 the results were KCNK3 inh inactive.
For Cc1cccc(/C=C2/Sc3ccc(C(=O)NCCN4CCCC4)cc3NC2=O)c1 the results were KCNK9 inh inactive, Kir21 block -2.81, KCNQ1 inh 6*, KCNQ1 act inactive, hERG rescue -31.7 and KCNK3 inh inactive.

High-throughput results: PubChem BioAssay, Johns Hopkins Ion Channel Center
